Assay results: ChEMBL document CHEMBL2346654, “Discovery of biological evaluation of pyrazole/imidazole amides as mGlu5 receptor negative allosteric modulators” (Bioorg Med Chem Lett, 2013); call rule not given here

Columns and labels:
[1] = Half life in rat liver microsomes
[2] = Half life in human liver microsomes
[3] = Half life in mouse liver microsomes
[4] = target: T1, Metabotropic glutamate receptor 5 (Homo sapiens, UniProt P41594); test: Negative allosteric modulation of human mGluR5 expressed in HEK293 cells assessed as calcium mobilization by FLIPR assay; assay type: functional, cell-based
Target sequence in this assay (P41594 whole entry): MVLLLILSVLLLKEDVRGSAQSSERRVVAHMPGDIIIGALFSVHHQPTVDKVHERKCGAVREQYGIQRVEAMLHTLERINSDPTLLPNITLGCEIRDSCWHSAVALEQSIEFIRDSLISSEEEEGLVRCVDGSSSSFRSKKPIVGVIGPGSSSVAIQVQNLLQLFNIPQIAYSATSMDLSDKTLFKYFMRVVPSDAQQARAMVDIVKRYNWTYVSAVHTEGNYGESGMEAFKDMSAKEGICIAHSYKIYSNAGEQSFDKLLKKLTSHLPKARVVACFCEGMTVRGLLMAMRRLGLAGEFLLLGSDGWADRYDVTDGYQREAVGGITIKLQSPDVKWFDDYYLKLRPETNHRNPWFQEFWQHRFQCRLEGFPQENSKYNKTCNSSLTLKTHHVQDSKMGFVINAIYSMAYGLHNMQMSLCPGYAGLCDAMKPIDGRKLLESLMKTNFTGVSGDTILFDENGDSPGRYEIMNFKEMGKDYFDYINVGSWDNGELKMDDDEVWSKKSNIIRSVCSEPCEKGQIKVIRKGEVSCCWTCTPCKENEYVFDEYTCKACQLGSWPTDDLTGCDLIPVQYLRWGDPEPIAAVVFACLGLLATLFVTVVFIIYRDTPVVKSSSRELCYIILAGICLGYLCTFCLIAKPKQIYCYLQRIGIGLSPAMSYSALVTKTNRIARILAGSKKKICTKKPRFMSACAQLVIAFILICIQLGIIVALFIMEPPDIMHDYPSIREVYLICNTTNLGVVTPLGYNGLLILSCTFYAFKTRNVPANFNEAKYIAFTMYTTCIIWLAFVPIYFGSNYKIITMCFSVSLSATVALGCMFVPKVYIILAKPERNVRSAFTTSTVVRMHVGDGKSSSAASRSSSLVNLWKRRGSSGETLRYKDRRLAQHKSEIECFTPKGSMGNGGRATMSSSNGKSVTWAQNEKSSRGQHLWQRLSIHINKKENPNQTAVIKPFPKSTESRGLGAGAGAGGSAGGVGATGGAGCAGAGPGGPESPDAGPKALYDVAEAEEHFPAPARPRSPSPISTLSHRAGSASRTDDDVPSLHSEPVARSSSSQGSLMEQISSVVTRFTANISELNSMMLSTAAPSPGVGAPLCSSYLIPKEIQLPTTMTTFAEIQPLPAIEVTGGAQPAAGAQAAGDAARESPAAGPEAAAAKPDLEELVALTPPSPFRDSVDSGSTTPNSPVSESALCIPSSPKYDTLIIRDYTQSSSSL

Mus musculus [5] = test: Antidepressant activity in ICR mouse assessed as decrease in immobility time at 50 mg/kg, po administered 1 hr before test measured for 4 mins following training for 2 mins by forced swimming test; assay type: functional; design: scale not given: the % may be the effect or the level left
Method in brief: (§1)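 Mouse forced swim test: ICR mice dosed orally 1 h before testing; 2 min training, then immobility duration recorded over 4 min. Activity expressed as % decrease in immobility duration. Mean ± SEM, n = 8; Dunnett's multiple comparisons after one-way ANOVA (p < 0.05).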

[6] = target: T1, Metabotropic glutamate receptor 5; test: Negative allosteric modulation of human mGluR5 expressed in HEK293 cells assessed as calcium mobilization at 10 uM by FLIPR assay; assay type: functional, cell-based
Target sequence in this assay (P41594 21-1212 limits assumed): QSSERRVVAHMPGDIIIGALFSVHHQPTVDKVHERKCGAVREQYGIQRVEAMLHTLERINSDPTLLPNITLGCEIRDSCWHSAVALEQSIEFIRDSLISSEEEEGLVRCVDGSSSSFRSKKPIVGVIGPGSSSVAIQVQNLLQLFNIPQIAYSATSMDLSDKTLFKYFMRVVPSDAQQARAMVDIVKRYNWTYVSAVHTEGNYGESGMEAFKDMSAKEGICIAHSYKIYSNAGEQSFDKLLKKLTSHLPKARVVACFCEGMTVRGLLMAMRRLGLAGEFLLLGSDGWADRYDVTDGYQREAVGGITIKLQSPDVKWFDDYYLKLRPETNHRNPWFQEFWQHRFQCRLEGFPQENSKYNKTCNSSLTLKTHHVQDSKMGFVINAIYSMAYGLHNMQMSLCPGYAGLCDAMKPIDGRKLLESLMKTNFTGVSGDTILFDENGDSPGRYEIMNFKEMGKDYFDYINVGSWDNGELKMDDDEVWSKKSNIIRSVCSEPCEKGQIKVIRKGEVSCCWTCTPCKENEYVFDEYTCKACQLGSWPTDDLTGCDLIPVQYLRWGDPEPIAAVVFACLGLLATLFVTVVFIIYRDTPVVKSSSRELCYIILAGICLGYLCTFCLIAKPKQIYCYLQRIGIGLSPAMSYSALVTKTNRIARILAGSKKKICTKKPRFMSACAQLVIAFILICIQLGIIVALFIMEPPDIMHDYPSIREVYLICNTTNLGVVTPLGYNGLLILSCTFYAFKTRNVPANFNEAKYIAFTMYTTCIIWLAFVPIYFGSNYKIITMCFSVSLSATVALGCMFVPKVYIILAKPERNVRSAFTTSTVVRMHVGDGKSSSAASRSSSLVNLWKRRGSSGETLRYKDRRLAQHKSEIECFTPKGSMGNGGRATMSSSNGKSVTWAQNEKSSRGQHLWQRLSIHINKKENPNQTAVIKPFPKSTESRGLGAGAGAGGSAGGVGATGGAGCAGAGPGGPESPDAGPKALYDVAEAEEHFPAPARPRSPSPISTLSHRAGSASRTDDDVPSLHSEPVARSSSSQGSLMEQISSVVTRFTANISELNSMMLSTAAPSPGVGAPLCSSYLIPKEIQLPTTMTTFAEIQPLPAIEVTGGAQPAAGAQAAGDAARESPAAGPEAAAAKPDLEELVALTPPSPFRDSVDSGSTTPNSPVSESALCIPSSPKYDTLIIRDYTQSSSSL

Mus musculus [7] = test: Antidepressant activity in ICR mouse assessed as decrease in immobility time at 10 mg/kg, po administered 1 hr before test measured for 4 mins following training for 2 mins by forced swimming test; assay type: functional; design: scale not given: the % may be the effect or the level left; method in brief: as §1
[8] = Ratio of drug level in brain to plasma in Sprague-Dawley rat at 10 mg/kg, ip after 1 hr; assay type: ADME, organism-based; design: dose 10 mg/kg, route intraperitoneal; conditions: brain and plasma, read-out: BPR
Method in brief: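 Sprague–Dawley rats given a single 10 mg/kg intraperitoneal dose. Plasma and brain concentrations measured 1 h after dosing and expressed as a brain/plasma ratio.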

[9] = target: Metabotropic glutamate receptor 1 (Homo sapiens) (UniProt Q13255); test: Inhibition of mGluR1 (unknown origin) at 10 uM
Chain of Metabotropic glutamate receptor 1 (Homo sapiens) (Q13255 19-1194 limits assumed): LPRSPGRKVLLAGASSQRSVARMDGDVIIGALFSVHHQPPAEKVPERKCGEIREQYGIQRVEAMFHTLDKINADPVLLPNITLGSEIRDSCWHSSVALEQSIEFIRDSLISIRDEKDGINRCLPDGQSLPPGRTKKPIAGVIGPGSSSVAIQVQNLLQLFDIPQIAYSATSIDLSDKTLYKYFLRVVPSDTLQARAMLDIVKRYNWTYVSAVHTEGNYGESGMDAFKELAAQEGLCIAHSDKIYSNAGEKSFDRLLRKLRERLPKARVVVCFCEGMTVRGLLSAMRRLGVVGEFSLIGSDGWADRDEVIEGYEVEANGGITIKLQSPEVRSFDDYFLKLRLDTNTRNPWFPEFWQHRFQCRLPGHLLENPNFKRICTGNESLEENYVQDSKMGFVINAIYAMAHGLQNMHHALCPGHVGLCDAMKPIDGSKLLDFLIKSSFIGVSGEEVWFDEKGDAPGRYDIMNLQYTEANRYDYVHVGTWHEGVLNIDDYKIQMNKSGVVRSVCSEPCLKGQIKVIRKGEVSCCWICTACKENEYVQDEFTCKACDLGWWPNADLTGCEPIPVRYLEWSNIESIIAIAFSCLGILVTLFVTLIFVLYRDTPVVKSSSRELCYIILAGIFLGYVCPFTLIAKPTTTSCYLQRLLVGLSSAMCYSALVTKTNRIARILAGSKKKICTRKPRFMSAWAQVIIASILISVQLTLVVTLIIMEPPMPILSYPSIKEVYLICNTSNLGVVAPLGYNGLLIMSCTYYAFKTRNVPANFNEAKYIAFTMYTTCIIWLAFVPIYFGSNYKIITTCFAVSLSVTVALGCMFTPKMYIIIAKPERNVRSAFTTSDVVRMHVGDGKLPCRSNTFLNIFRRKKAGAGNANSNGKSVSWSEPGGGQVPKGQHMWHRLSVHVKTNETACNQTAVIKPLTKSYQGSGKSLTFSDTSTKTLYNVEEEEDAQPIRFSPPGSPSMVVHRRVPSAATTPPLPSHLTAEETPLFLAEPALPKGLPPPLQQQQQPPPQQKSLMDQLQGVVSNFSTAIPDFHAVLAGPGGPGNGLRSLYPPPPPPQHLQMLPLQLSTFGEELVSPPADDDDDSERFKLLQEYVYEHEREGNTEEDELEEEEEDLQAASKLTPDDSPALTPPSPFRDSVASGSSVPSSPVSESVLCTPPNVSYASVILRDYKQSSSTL

hERG (KCNH2) = hERG (KCNH2) (Homo sapiens, UniProt Q12809); test: Inhibition of human ERG at 10 uM
[10] = Intrinsic clearance in human hepatocytes assessed per 10^6 cells; assay type: ADME, cell-based, Hepatocyte; conditions: read-out: CLH
Cytochrome P450 3A4 = Cytochrome P450 3A4 (Homo sapiens, UniProt P08684); test: Inhibition of CYP3A4 (unknown origin) at 10 uM; assay type: ADME
Chain of Cytochrome P450 3A4 (P08684 whole entry): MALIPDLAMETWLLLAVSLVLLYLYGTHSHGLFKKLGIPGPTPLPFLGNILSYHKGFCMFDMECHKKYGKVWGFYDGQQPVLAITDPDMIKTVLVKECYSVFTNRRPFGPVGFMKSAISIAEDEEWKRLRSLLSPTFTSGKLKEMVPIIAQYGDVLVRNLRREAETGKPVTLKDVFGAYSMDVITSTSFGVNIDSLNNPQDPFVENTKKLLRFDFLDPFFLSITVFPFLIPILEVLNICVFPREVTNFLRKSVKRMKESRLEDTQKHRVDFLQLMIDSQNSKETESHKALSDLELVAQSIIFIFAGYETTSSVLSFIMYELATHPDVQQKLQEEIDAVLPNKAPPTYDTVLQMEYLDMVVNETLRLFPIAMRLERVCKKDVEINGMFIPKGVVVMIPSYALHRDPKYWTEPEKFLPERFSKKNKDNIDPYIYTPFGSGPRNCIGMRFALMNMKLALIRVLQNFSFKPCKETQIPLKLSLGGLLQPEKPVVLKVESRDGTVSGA

Cytochrome P450 2C9 = Cytochrome P450 2C9 (Homo sapiens, UniProt P11712); test: Inhibition of CYP2C9 (unknown origin) at 10 uM; assay type: ADME
Cytochrome P450 2C19 = Cytochrome P450 2C19 (Homo sapiens, UniProt P33261); test: Inhibition of CYP2C19 (unknown origin) at 10 uM; assay type: ADME
Cytochrome P450 2D6 = Cytochrome P450 2D6 (Homo sapiens, UniProt P10635); test: Inhibition of CYP2D6 (unknown origin) at 10 uM; assay type: ADME
Cytochrome P450 1A2 = Cytochrome P450 1A2 (Homo sapiens, UniProt P05177); test: Inhibition of CYP1A2 (unknown origin) at 10 uM; assay type: ADME
Chain of Cytochrome P450 1A2 (P05177 whole entry): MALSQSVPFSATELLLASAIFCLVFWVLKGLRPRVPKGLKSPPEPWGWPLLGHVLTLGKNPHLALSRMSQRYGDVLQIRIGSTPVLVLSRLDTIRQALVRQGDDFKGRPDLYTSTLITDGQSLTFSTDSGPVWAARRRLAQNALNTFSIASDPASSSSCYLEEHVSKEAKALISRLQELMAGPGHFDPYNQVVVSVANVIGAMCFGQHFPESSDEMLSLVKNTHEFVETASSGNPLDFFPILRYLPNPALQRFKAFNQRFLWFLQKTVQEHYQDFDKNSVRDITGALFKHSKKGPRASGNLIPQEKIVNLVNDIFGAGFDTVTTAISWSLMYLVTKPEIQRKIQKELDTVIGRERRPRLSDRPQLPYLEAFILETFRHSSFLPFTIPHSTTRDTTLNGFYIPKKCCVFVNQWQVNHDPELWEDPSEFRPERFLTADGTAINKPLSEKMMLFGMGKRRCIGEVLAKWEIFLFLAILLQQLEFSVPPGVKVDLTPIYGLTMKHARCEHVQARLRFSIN

[11] = target: T1, Metabotropic glutamate receptor 5; test: Negative allosteric modulation of human mGluR5 expressed in HEK293 cells assessed as calcium mobilization at 1 uM by FLIPR assay; assay type: functional, cell-based
Target sequence in this assay (P41594 21-1212 limits assumed): as the sequence (P41594 21-1212 limits assumed) above

[12] = target: T1, Metabotropic glutamate receptor 5; test: Negative allosteric modulation of human mGluR5 expressed in HEK293 cells assessed as calcium mobilization at 2 uM by FLIPR assay; assay type: functional, cell-based
Target sequence in this assay (P41594 21-1212 limits assumed): as above

**Q.** What does the source list for `Cc1cccc(NC(=O)c2nn(C)c(-c3cccc(Cl)c3)c2C)n1`?
**A.** half-life ([1]; microsomes): 0.917 h; half-life ([2]; microsomes): 2 h; half-life ([3]; microsomes): 0.533 h; IC50 [4]: 4.7 nM

**Q.** For `Fc1ccc2nc(CCC#Cc3ccccn3)cn2c1` [DIPRAGLURANT], which Activity (Mus musculus [5]) is on record?
**A.** Its Activity is 44.3%.

**Q.** What about the IC50 [4] of the same compound?
**A.** Its IC50 is 20 nM.

**Q.** For `Cc1cccc(NC(=O)c2nn(C)c(OCC3CCCCC3)c2C)n1`, which IC50 [4] is on record?
**A.** Its IC50 is 1300 nM.

**Q.** Which IC50 [4] does the source give for `Cc1cccc(NC(=O)c2nn(C)c(-c3ccc(N(C)C)cc3)c2C)n1` here?
**A.** The IC50 was 645 nM.

**Q.** With `Cc1cccc(NC(=O)c2nn(C)c3ccccc23)n1` as the compound, how does the IC50 [4] read?
**A.** Its IC50 is > 1000 nM.

**Q.** With `Cc1cccc(NC(=O)c2nn(C)c(-c3ccccc3)c2-c2ccccc2)n1` as the compound, how does the inhibition [6] read?
**A.** The inhibition was 26%.

**Q.** For `Cc1cccc(NC(=O)c2nn(C)c(OCc3ccc(F)cc3)c2C)n1`, which IC50 [4] is on record?
**A.** Its IC50 is 911 nM.

**Q.** For `CCc1c(C(=O)Nc2cccc(C)n2)nn(C)c1-c1ccccc1`, which IC50 [4] is on record?
**A.** Its IC50 is 27 nM.

**Q.** For `Cc1c(C(=O)Nc2ccncc2)nn(C)c1-c1ccc(F)cc1`, which IC50 [4] is on record?
**A.** The IC50 was 301 nM.

**Q.** With `Cc1cccc(NC(=O)c2nc(C)n(-c3ccc(F)cc3)c2C)n1` as the compound, how does the Activity (Mus musculus [7]) read?
**A.** Its Activity is 52.1%.

**Q.** What about the half-life ([1]; microsomes) of the same compound?
**A.** Its half-life is 1.77 h.

**Q.** And the half-life ([2]; microsomes)?
**A.** Its half-life is 0.733 h.

**Q.** What about the half-life ([3]; microsomes) of the same compound?
**A.** Its half-life is 0.3 h.

**Q.** And the IC50 [4]?
**A.** The IC50 was 13 nM.

**Q.** For `Cc1cccc(NC(=O)c2c3c(nn2C)CCCC3)n1`, which IC50 [4] is on record?
**A.** The IC50 was > 1000 nM.

**Q.** Which half-life ([1]; liver microsomes) does the source give for `Cc1nc(C(=O)Nc2cccc(F)n2)c(C)n1-c1ccc(F)cc1` here?
**A.** Its half-life is 1.13 h.

**Q.** And the half-life ([2]; liver microsomes)?
**A.** The half-life was 1.6 h.

**Q.** And the half-life ([3]; liver microsomes)?
**A.** The half-life was 0.617 h.

**Q.** What about the IC50 [4] of the same compound?
**A.** Its IC50 is 24.2 nM.

**Q.** What does the source list for `Cc1cc(NC(=O)c2nn(C)c(-c3ccc(F)cc3)c2C)ccn1`?
**A.** half-life ([1]; microsomes): 1.27 h; half-life ([2]; microsomes): 1.28 h; half-life ([3]; microsomes): 1.4 h; IC50 [4]: 94.5 nM

**Q.** With `Cc1c(C(=O)Nc2ccc(Cl)cn2)nn(C)c1-c1ccc(F)cc1` as the compound, how does the half-life ([1]; liver microsomes) read?
**A.** The half-life was 3.65 h.

**Q.** What about the half-life ([2]; liver microsomes) of the same compound?
**A.** Its half-life is > 5 h.

**Q.** And the half-life ([3]; liver microsomes)?
**A.** The half-life was 0.267 h.

**Q.** And the IC50 [4]?
**A.** Its IC50 is 184 nM.

**Q.** What does the source list for `Cc1nc(C(=O)Nc2ccnc(Cl)n2)c(C)n1-c1ccc(F)cc1`?
**A.** Kp at 1 h [8]: 1.63; inhibition [9]: 10%; inhibition at 10 µM (hERG (KCNH2)): 13%; hepatocyte CLint [10]: 0.99 µL/min/1e6 cells; inhibition (INH) (Cytochrome P450 3A4): Not Active; inhibition (INH) (Cytochrome P450 2C9): Not Active; inhibition (INH) (Cytochrome P450 2C19): Not Active; inhibition (INH) (Cytochrome P450 2D6): Not Active; inhibition (INH) (Cytochrome P450 1A2): Not Active; Activity (Mus musculus [7]): 65.3%; half-life ([1]; liver microsomes): 2.75 h; half-life ([2]; liver microsomes): 4.72 h; half-life ([3]; liver microsomes): 4.63 h; IC50 [4]: 40.4 nM

**Q.** Which Activity (Mus musculus [7]) does the source give for `Cc1c(C(=O)Nc2cccc(Cl)n2)nn(C)c1-c1ccc(F)cc1` here?
**A.** Its Activity is 12.6%.

**Q.** What about the half-life ([1]; liver microsomes) of the same compound?
**A.** The half-life was 1.8 h.

**Q.** What about the half-life ([2]; liver microsomes) of the same compound?
**A.** Its half-life is 1.92 h.

**Q.** And the half-life ([3]; liver microsomes)?
**A.** The half-life was 1.93 h.

**Q.** What about the IC50 [4] of the same compound?
**A.** Its IC50 is 16.4 nM.

**Q.** What does the source list for `Cc1c(C(=O)Nc2ccnc(Cl)n2)nn(C)c1-c1ccc(F)cc1`?
**A.** Activity (Mus musculus [7]): 31.2%; half-life ([1]; liver microsomes): > 5 h; half-life ([2]; liver microsomes): > 5 h; half-life ([3]; liver microsomes): > 5 h; IC50 [4]: 7.1 nM

**Q.** Which half-life ([1]; microsomes) does the source give for `Cc1cccc(NC(=O)c2nc(C)n(-c3ccc(C(F)(F)F)cc3)c2C)n1` here?
**A.** The half-life was > 5 h.

**Q.** And the half-life ([2]; microsomes)?
**A.** The half-life was > 5 h.

**Q.** What about the half-life ([3]; microsomes) of the same compound?
**A.** The half-life was > 5 h.

**Q.** And the IC50 [4]?
**A.** The IC50 was 46.2 nM.

**Q.** Which half-life ([1]; microsomes) does the source give for `Cc1nc(C(=O)Nc2ccc(F)cn2)c(C)n1-c1ccc(F)cc1` here?
**A.** The half-life was 1.83 h.

**Q.** And the half-life ([2]; microsomes)?
**A.** Its half-life is > 5 h.

**Q.** And the half-life ([3]; microsomes)?
**A.** The half-life was 0.533 h.

**Q.** And the IC50 [4]?
**A.** The IC50 was 88.3 nM.

**Q.** Which results are given for `Cc1nc(C(=O)Nc2ccnc(Cl)c2)c(C)n1-c1ccc(F)cc1`?
**A.** half-life ([1]; microsomes): 1.57 h; half-life ([2]; microsomes): 3.75 h; half-life ([3]; microsomes): 5 h; IC50 [4]: 62 nM

**Q.** For `Cc1cccc(NC(=O)c2nn(C)c(OC3CCOCC3)c2C)n1`, which inhibition [11] is on record?
**A.** The inhibition was 11.6%.

**Q.** For `Cc1cccc(NC(=O)c2nn(C)c(OC3CCN(C)CC3)c2C)n1`, which inhibition [11] is on record?
**A.** Its inhibition is -7.7%.

**Q.** What does the source list for `Cc1c(C(=O)Nc2ccc(F)cn2)nn(C)c1-c1ccc(F)cc1`?
**A.** Activity (Mus musculus [7]): 36.8%; half-life ([1]; microsomes): > 5 h; half-life ([2]; microsomes): > 5 h; half-life ([3]; microsomes): 0.65 h; IC50 [4]: 10.3 nM

**Q.** For `O=C(Nc1cccc(Cl)c1)c1noc2c1CCC2`, which IC50 [4] is on record?
**A.** The IC50 was 63 nM.

**Q.** For `COc1ccc(-c2c(C)c(C(=O)Nc3cccc(C)n3)nn2C)cc1`, which Activity (Mus musculus [7]) is on record?
**A.** Its Activity is 14.4%.

**Q.** What about the half-life ([1]; liver microsomes) of the same compound?
**A.** The half-life was 1.58 h.

**Q.** And the half-life ([2]; liver microsomes)?
**A.** The half-life was > 5 h.

**Q.** What about the half-life ([3]; liver microsomes) of the same compound?
**A.** Its half-life is 1.18 h.

**Q.** What about the IC50 [4] of the same compound?
**A.** Its IC50 is 17 nM.

**Q.** For `CCCc1c(C(=O)Nc2cccc(C)n2)nn(C)c1-c1ccccc1`, which inhibition [12] is on record?
**A.** Its inhibition is 37%.

**Q.** Which Activity (Mus musculus [7]) does the source give for `Cc1cccc(NC(=O)c2nn(C)c(-c3ccc(Cl)c(Cl)c3)c2C)n1` here?
**A.** Its Activity is 45.8%.

**Q.** And the half-life ([1]; liver microsomes)?
**A.** Its half-life is 2.47 h.

**Q.** And the half-life ([2]; liver microsomes)?
**A.** The half-life was 1.78 h.

**Q.** And the half-life ([3]; liver microsomes)?
**A.** The half-life was 3.25 h.

**Q.** What about the IC50 [4] of the same compound?
**A.** Its IC50 is 2.3 nM.

**Q.** Which Activity (Mus musculus [7]) does the source give for `Cc1cccc(NC(=O)c2nc(C)n(-c3ccc(Cl)c(Cl)c3)c2C)n1` here?
**A.** The Activity was 85.2%.

**Q.** What about the half-life ([1]; liver microsomes) of the same compound?
**A.** The half-life was 2.23 h.

**Q.** What about the half-life ([2]; liver microsomes) of the same compound?
**A.** The half-life was 2.03 h.

**Q.** And the half-life ([3]; liver microsomes)?
**A.** The half-life was 1.55 h.

**Q.** And the IC50 [4]?
**A.** Its IC50 is 5.8 nM.

**Q.** Which Activity (Mus musculus [7]) does the source give for `Cc1csc(NC(=O)c2nn(C)c(-c3ccc(F)cc3)c2C)n1` here?
**A.** The Activity was 32.8%.

**Q.** What about the half-life ([1]; microsomes) of the same compound?
**A.** Its half-life is 1.02 h.

**Q.** And the half-life ([2]; microsomes)?
**A.** The half-life was 2.03 h.

**Q.** What about the half-life ([3]; microsomes) of the same compound?
**A.** The half-life was 0.75 h.

**Q.** What about the IC50 [4] of the same compound?
**A.** Its IC50 is 16.4 nM.
